Measurements as given in ChEMBL document CHEMBL1134315 (J Med Chem, 2001).

Columns and labels:
U-937 [1] = experiment: Ability to inhibit [3H]anandamide uptake in human lymphoma U937 cells; format: functional, cell-based
In short: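 IC50 values come from three independent experiments, each run in triplicate, and are reported as mean ± standard error.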

Cannabinoid receptor 1 = Cannabinoid receptor 1 (Rattus norvegicus, UniProt P20272); experiment: Binding affinity to CB1 cannabinoid receptor using [3H]WIN-55212-2 in rat cerebellum membranes; format: cell membranes, Membrane
Cannabinoid receptor 1, sequence (P20272 whole entry): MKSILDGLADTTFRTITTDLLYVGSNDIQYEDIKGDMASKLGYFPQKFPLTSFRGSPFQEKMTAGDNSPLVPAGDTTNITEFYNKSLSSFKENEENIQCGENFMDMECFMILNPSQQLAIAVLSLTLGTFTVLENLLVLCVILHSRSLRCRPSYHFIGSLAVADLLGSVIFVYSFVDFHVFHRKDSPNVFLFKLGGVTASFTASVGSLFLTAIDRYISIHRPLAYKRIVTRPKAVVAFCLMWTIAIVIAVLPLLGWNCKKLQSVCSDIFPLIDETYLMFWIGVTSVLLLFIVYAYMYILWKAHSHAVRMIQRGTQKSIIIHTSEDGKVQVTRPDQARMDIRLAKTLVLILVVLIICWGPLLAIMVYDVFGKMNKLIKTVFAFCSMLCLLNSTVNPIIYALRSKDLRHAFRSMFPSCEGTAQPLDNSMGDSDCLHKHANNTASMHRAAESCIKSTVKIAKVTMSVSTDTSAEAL

[2] = target: Transient receptor potential cation channel subfamily V member 1 (Rattus norvegicus, UniProt O35433); experiment: Binding affinity to vanilloid VR1 receptor using [3H]resiniferatoxin ([3H]-RTX) in rat spinal cord membranes; format: cell membranes, Membrane
Transient receptor potential cation channel subfamily V member 1, sequence (O35433 whole entry): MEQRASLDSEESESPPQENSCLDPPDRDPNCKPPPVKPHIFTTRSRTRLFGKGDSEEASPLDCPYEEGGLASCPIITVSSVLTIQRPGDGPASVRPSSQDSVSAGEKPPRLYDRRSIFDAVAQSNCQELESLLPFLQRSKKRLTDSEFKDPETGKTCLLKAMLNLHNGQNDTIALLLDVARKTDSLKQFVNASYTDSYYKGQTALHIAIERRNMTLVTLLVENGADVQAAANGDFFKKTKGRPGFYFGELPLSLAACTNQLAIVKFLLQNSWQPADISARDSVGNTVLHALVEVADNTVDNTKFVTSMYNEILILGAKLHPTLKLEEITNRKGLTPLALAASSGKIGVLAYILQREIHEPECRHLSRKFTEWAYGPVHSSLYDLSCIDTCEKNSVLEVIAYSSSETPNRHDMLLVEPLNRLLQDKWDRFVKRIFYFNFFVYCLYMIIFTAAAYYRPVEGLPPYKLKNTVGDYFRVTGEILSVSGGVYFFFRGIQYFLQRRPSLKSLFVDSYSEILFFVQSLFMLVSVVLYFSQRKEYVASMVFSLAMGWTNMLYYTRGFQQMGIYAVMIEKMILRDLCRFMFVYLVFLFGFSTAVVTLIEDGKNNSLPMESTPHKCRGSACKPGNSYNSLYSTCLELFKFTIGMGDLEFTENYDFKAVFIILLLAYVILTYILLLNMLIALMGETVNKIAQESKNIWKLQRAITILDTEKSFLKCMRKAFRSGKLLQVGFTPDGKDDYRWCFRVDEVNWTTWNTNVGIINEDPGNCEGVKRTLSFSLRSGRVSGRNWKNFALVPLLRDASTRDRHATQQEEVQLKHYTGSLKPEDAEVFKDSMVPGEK
In short: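 Radioligand displacement binding used these systems: CB1, rat cerebellum membranes with [3H]WIN55212-2; CB2, HEK293EBNA cells transfected with the human CB2 receptor, with [3H]CP55940; VR1, rat spinal cord membranes with [3H]RTX. Ki values come from two independent experiments, each run in triplicate, and are reported as mean ± standard error.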

Cannabinoid receptor 2 = Cannabinoid receptor 2 (Homo sapiens, UniProt P34972); experiment: Binding affinity to human CB2 cannabinoid receptor using [3H]CP-55940 in HEK293 EBNA transfected cells; format: cell-based
Cannabinoid receptor 2, sequence (P34972 whole entry): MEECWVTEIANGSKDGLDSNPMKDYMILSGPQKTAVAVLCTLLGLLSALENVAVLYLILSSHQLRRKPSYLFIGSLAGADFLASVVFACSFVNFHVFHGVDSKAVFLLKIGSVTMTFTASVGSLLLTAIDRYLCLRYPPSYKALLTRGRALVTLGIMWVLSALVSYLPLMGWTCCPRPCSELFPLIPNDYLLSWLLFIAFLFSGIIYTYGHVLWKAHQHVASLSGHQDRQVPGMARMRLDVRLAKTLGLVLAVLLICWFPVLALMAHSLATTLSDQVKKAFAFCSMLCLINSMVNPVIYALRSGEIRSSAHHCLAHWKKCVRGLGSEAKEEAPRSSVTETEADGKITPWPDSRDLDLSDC

U-937 [3] = experiment: Ability to inhibit [3H]anandamide uptake in human lymphoma U937 cells; inactive; format: functional, cell-based

Row | Structure (SMILES) | IC50 (U-937 [1]) [nM] | Ki (Cannabinoid receptor 1) [nM] | Ki [2] [nM] | Ki (Cannabinoid receptor 2) [nM] | IC50 (U-937 [3])
1 | CCCCC/C=C\C/C=C\C/C=C\C/C=C\CCCC(=O)OCc1ccsc1 | 3000 | > 1000 | > 5000 | > 1000 | –
2 | CCCCC/C=C\C/C=C\C/C=C\C/C=C\CCCC(=O)NCC1CCCO1 (configuration not stated) | 8000 | > 1000 | > 5000 | > 1000 | –
3 | CCCCC/C=C\C/C=C\C/C=C\C/C=C\CCCC(=O)OCC1CCCO1 (configuration not stated) | 18000 | > 1000 | > 5000 | > 1000 | –
4 | CCCCC/C=C\C/C=C\C/C=C\C/C=C\CCCC(=O)OCC1CCOC1 (configuration not stated) | – | – | > 5000 | > 1000 | –
5 | CCCCC/C=C\C/C=C\C/C=C\C/C=C\CCCC(=O)OCc1ccoc1 | 14000 | > 1000 | < 5000 | > 1000 | –
6 | CCCCC/C=C\C/C=C\C/C=C\C/C=C\CCCC(=O)OCc1cccs1 | – | > 1000 | > 5000 | > 1000 | Not Active
7 | CCCCC/C=C\C/C=C\C/C=C\C/C=C\CCCC(=O)OCc1ccco1 | 24000 | > 1000 | > 5000 | > 1000 | –
8 | CCCCC/C=C\C/C=C\C/C=C\C/C=C\CCCC(=O)NCc1ccco1 | 5000 | > 1000 | < 5000 | > 1000 | –
9 | CCCCC/C=C\C/C=C\C/C=C\C/C=C\CCCC(=O)Nc1ccc(O)cc1 | 4000 | > 1000 | > 5000 | > 1000 | –
10 | CCCCC/C=C\C/C=C\C/C=C\C/C=C\CCCC(=O)NCc1cccn1C | 5000 | 124 | > 5000 | 70 | –
11 | CCCCC/C=C\C/C=C\C/C=C\C/C=C\CCCC(=O)NCc1cccs1 | 5700 | > 1000 | > 5000 | > 1000 | –
12 | CCCCC/C=C\C/C=C\C/C=C\C/C=C\CCCC(=O)NCc1ccoc1 | 800 | > 1000 | > 5000 | 67 | –
13 | CCCCC/C=C\C/C=C\C/C=C\C/C=C\CCCC(=O)NCCO [ANANDAMIDE] | – | – | 169 | – | –
